Experimental data from different studies.
Values after ≈ are worked out from the molar mass of the structure shown.
Organism: Staphylococcus aureus

Structure (SMILES)	assay	test system	conditions	endpoint	value
O=c1cccccc1Sc1cccccc1=O	microbial growth, broth dilution	ATCC29213	–	MIC80	> 100 µM
CC(C)c1nn(-c2nc3ccc(Br)cc3s2)c2c1C(=O)c1ccccc1-2	microbial growth, well diffusion	NCIM5021	1000 µg/mL	inhibition zone	12 mm
Cc1ccc2nc(-c3ccncc3)[nH]c2c1	microbial growth, broth dilution	ATCC29213 MSSA	–	MIC	64 µg/mL
O=C(O)CN1C(=O)/C(=C/c2c3ccccc3c(-c3ccc(N(c4ccccc4)c4ccccc4)cc3)c3ccccc23)SC1=S	microbial killing, broth dilution	ATCC25923	–	MBC	> 1000 µg/mL
C[C@@H]1CCN(C(=O)CC#N)C[C@@H]1N(C)c1ncnc2[nH]ccc12	microbial growth	NCTC8325	–	MIC	> 30 µM
CN[C@H](CC(C)C)C(=O)N[C@H]1C(=O)N[C@@H](CC(N)=O)C(=O)N[C@H]2C(=O)N[C@H]3C(=O)N[C@H](C(=O)N[C@H](C(=O)O)c4cc(O)cc(O)c4-c4cc3ccc4O)[C@H](O)c3ccc(c(Cl)c3)Oc3cc2cc(c3O[C@@H]2O[C@H](CO)[C@@H](O)[C@H](O)[C@H]2O[C@H]2C[C@](C)(N)[C@H](O)[C@H](C)O2)Oc2ccc(cc2Cl)[C@H]1O	microbial growth, disc diffusion	ATCC29213	125 µg/disc, 24 h	inhibition zone	20 mm
Cc1nc(Nc2ncc(C(=O)Nc3c(C)cccc3Cl)s2)cc(N2CCN(CCO)CC2)n1	microbial growth	NCTC8325	–	MIC	> 30 µM
COc1ccc2nc(-n3nc(C)c4c3-c3ccccc3C4=O)sc2c1	microbial growth, well diffusion	NCIM5021	1000 µg/mL	inhibition zone	13 mm
O=C1NC(=S)N/C1=C\c1ccc(-c2ccc(N(c3ccccc3)c3ccccc3)cc2)c2ccccc12	microbial killing, broth dilution	ATCC6538	–	MBC	> 1000 µg/mL
Cc1ccc2nc(-n3nc(C(C)C)c4c3-c3ccccc3C4=O)sc2c1	microbial growth, well diffusion	NCIM5021	1000 µg/mL	inhibition zone	14 mm
C#CCCCCCCCCCCCC(O)CC(O)CO (stereo not shown)	microbial growth, broth dilution	ATCC29213	–	IC50	3.26 µg/mL (≈ 11.5 µM)
O=C(O)CN1C(=O)/C(=C/c2ccc(-c3ccc(N(c4ccccc4)c4ccccc4)cc3)c3ccccc23)NC1=S	microbial killing, broth dilution	ATCC6538	–	MBC	> 1000 µg/mL
CC(C)c1cccc(=O)c(O)c1	microbial growth, broth dilution	ATCC29213	–	MIC80	66.7 µM (≈ 11 µg/mL)
O=C(Cc1ccc(Cl)c(C(F)(F)F)c1)Nc1ccc2c(c1)OC(F)(F)O2	microbial growth	NCTC8325	24 h	MIC	> 100 µM
O=C1NC(=S)N/C1=C\c1ccc(-c2ccc(N(c3ccccc3)c3ccccc3)cc2)cc1	microbial killing, broth dilution	ATCC25923	–	MBC	> 1000 µg/mL
CCCCCCCCCCCCCC(O)CC(O)CO (stereo not shown)	microbial growth, broth dilution	ATCC29213	–	IC50	17.2 µg/mL (≈ 59.6 µM)
CC1(c2ccccc2O)Nn2c(nc(-c3ccc(Cl)cc3)c(C#N)c2=O)N1C(Cc1c[nH]c2ccccc12)C(=O)O (stereo not shown)	microbial growth	ATCC25923	15 µg/mL, 24 h	inhibition zone	35 mm

Structure (SMILES)	assay	test system	conditions	endpoint	value
CC1(C)S[C@@H]2[C@H](NC(=O)[C@H](N)c3ccccc3)C(=O)N2[C@H]1C(=O)O	microbial growth, agar dilution	ATCC25923	26.93 µM	inhibition	100%
O=C1NC(=S)S/C1=C\c1ccc(-c2ccc(N(c3ccccc3)c3ccccc3)cc2)cc1	microbial killing, broth dilution	ATCC25923	–	MBC	1000 µg/mL (≈ 2150 µM)
Cc1ccc2nc(-n3nc(CC(C)C)c4c3-c3ccccc3C4=O)sc2c1	microbial growth, well diffusion	NCIM5021	250 µg/mL	inhibition zone	11 mm
O=C(O)CN1C(=O)/C(=C/c2ccc(-c3ccc(N(c4ccccc4)c4ccccc4)cc3)cc2)SC1=S	microbial killing, broth dilution	ATCC25923	–	MBC	31.3 µg/mL (≈ 59.9 µM)
CCN(CCO)CCCOc1ccc2c(Nc3cc(CC(=O)Nc4cccc(F)c4)[nH]n3)ncnc2c1	microbial growth	NCTC8325	–	MIC	> 30 µM
CC(C)Cc1nn(-c2nc3ccc(Cl)cc3s2)c2c1C(=O)c1ccccc1-2	microbial growth, well diffusion	NCIM5021	250 µg/mL	inhibition zone	10 mm
O=C(O)CN1C(=O)/C(=C/c2c3ccccc3c(-c3ccc(N(c4ccccc4)c4ccccc4)cc3)c3ccccc23)NC1=S	microbial killing, broth dilution	ATCC25923	–	MBC	> 1000 µg/mL
CN(C[C@@H]1COCCO1)S(=O)(=O)Nc1ccc2ccc3ncc(-c4cnn(C)c4)cc3c(=O)c2c1	microbial growth	NCTC8325	–	MIC	30 µM
Cc1nn(-c2nc3ccccc3s2)c2c1C(=O)c1ccccc1-2	microbial growth, well diffusion	NCIM5021	250 µg/mL	inhibition zone	10 mm
O=C(N/N=C/c1ccc([N+](=O)[O-])o1)c1ccc(O)cc1	microbial growth	ATCC700699	–	MIC90	15.6 µg/mL (≈ 56.8 µM)
CC(C)c1nn(-c2nc3ccc(Cl)cc3s2)c2c1C(=O)c1ccccc1-2	microbial growth, well diffusion	NCIM5021	500 µg/mL	inhibition zone	11 mm
Cc1cc(Nc2cc(N3CCN(C)CC3)nc(/C=C/c3ccccc3)n2)n[nH]1	microbial growth	NCTC8325	–	MIC	> 30 µM
O=C1NC(=S)S/C1=C\c1c2ccccc2c(-c2ccc(N(c3ccccc3)c3ccccc3)cc2)c2ccccc12	microbial killing, broth dilution	ATCC25923	–	MBC	> 1000 µg/mL
Cc1cc(Nc2cc(CN3CCOCC3)c3nc(C)c(Cc4ccc(Cl)cc4F)n3n2)n[nH]1	microbial growth	NCTC8325	–	MIC	30 µM
Cc1nn(-c2nc3ccc(Br)cc3s2)c2c1C(=O)c1ccccc1-2	microbial growth, well diffusion	NCIM5021	125 µg/mL	inhibition zone	10 mm
O=c1cccccc1SSc1cccccc1=O	microbial growth, broth dilution	ATCC29213	–	MIC80	> 100 µM
CCc1cccc(CC)c1NC(=O)N1Cc2[nH]nc(NC(=O)c3ccc(N4CCN(C)CC4)cc3)c2C1	microbial growth	NCTC8325	–	MIC	> 30 µM
